Test results from ChEMBL document CHEMBL3272264, “(+)- and (-)-3-Methoxycyproheptadine. A comparative evaluation of the antiserotonin, antihistaminic, anticholinergic, and orexigenic properties with cyproheptadine” (1977).

How the values were obtained:
Assay type in all cases: functional
Felis catus [1] = test: Orexigenic activity in cat assessed as food consumption at 0.25 mg/kg, po (reference value: 118 +/- 52 to 143 +/- 37 g)
Felis catus [2] = test: Orexigenic activity in cat assessed as food consumption at 0. 25 mg/kg, po (reference value: 119 +/- 39 to 155 +/- 34 g)
Felis catus [3] = test: Orexigenic activity in cat assessed as food consumption at 0. 0312 mg/kg, po (reference value: 107 +/- 29 to 146 +/- 24 g)
Felis catus [4] = test: Orexigenic activity in cat assessed as food consumption at 0. 25 mg/kg, po (reference value: 114 +/- 25 to 147 +/- 42 g)
Felis catus [5] = test: Orexigenic activity in cat assessed as food consumption at 0. 0312 mg/kg, po (reference value: 126 +/- 34 to 150 +/- 52 g)
Felis catus [6] = test: Orexigenic activity in cat assessed as food consumption at 0.0312 mg/kg, po (reference value: 126 +/- 26 to 155 +/- 33 g)
Rattus norvegicus = test: Antiserotonin activity against po dosed Sprague-Dawley rat assessed as inhibition of serotonin-induced edema of right hind paw compound administered 1 hr prior to serotonin challenge
In short: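 Male rats, 140-210 g, dosed orally 1 h before 5 µg serotonin (base) into the right hind paw; saline (0.05 mL) into the left paw. Feet removed and weighed 30 min later; percent inhibition of serotonin weight gain versus saline paw. Doses 0.156-80 mg/kg, 4-16 rats per dose. ED50 from log-dose regression.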

Cavia porcellus = test: Antihistaminic activity against ip dosed Duncan-Harley guinea pig assessed as inhibition of histamine aerosol-induced bronchoconstriction compound administered 30 mins prior to histamine challenge
In short: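 Guinea pigs of either sex, 200-300 g. Compound given ip as a suspension in 1% methylcellulose. 30 min later, 3-min exposure to histamine aerosol (0.5% base) in individual chambers, then 10 min observation. Dose range 0.031-6.25 mg/kg, 3-4 levels, 5-10 animals per level. ED50 is the dose protecting 50% from bronchoconstriction death, from log-dose regression.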

Felis catus [7] = test: Orexigenic activity in cat assessed as food consumption at 0. 25 mg/kg, po (reference value: 179 +/- 31 g)
Mus musculus = test: Anticholinergic activity in po dosed CF-1 mouse assessed as dose required to increase pupil diameter to 1.5 micrometer after 1 hr
In short: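 Female CF-1 mice dosed orally, five dose levels, ten mice per dose. Pupil diameter measured with an ocular micrometer 1 h after dosing. ED1.5 is the dose raising pupil diameter to 1.5 micrometer units, derived by regression of response on log dose (Finney).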

| SMILES | Activity (Felis catus [1]) | Activity (Felis catus [2]) | Activity (Felis catus [3]) | Activity (Felis catus [4]) | Activity (Felis catus [5]) | Activity (Felis catus [6]) | ED50 (Rattus norvegicus) | ED50 (Cavia porcellus) | Activity (Felis catus [7]) | ED (Mus musculus) |
| --- | --- | --- | --- | --- | --- | --- | --- | --- | --- | --- |
| COc1ccc2c(c1)C(=C1CCN(C)CC1)c1ccccc1C=C2 | 143 g | 140 g | 115 g | 134 g | 131 g | 110 g |  |  |  |  |
| CN1CCC(=C2c3ccccc3C=Cc3ccccc32)CC1 [CYPROHEPTADINE] |  |  |  |  |  |  | 0.24 mg/kg | 0.077 mg/kg | 220 g | 6 mg/kg |
